Test results taken from ChEMBL document CHEMBL4725452, “Targeted Covalent Inhibition of Plasmodium FK506 Binding Protein 35” (ACS Med Chem Lett, 2020).
Activity calls are given as the source filed them. The rule behind the calls is not given here.

Key:
Plasmodium falciparum [1] = assay: Covalent binding affinity to N-terminal 6His-SUMO-tagged Plasmodium falciparum FKBP35 binding domain (FBD35) (Q5-A128) expressed in Escherichia coli BL21 (DE3) cells assessed as binding at C106 position by mass spectrometry
Method in brief: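 Protein-compound reaction mixture saved in parallel with DSC. Denatured in urea/NaCl in 50 mM Tris pH 8.0, reduced with TCEP at 37 °C for 60 min, free thiols alkylated with iodoacetamide at RT in the dark for 30 min. Digested with chymotrypsin (1:100 molar) overnight at 37 °C, quenched with formic acid. Peptides resolved on C18 UPLC at 45 °C and analyzed by Q Exactive HF MS.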

Plasmodium falciparum [2] = assay: Binding affinity to N-terminal 6His-SUMO-tagged Plasmodium falciparum FKBP35 binding domain (FBD35) (Q5-A128) expressed in Escherichia coli BL21 (DE3) cells assessed as change in melting temperature at 40 uM by differential scanning […] analysis
Method in brief: (§1)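 Differential scanning calorimetry. Purified protein (6His-SUMO tag removed) dialyzed into 25 mM HEPES pH 7.8, 150 mM NaCl. Protein at 0.4 mg/mL (6-9 uM), with or without compound at 40 µM, 2% DMSO (v/v). Scanned 25-90 °C, reference scans subtracted. Tm taken as midpoint of the heat capacity curve.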

[3] = biological target: Peptidyl-prolyl cis-trans isomerase FKBP1A (Homo sapiens, UniProt P62942); assay: Binding affinity to N-terminal 6His-SUMO-tagged human full length FKBP12 expressed in Escherichia coli BL21 (DE3) cells assessed as change in melting temperature at 40 uM by differential scanning […] analysis; method in brief: as §1
Chain of Peptidyl-prolyl cis-trans isomerase FKBP1A (P62942 whole entry): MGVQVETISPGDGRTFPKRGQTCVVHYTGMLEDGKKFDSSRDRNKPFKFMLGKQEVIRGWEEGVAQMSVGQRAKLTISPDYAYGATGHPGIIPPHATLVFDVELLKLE

Plasmodium falciparum [4] = assay: Antiplasmodial activity against blood stage of Plasmodium falciparum 3D7 assessed as parasite growth inhibition; assay type: functional, organism-based
Plasmodium falciparum [5] = assay: Antiplasmodial activity against blood stage of Plasmodium falciparum NF54 assessed as parasite growth inhibition
[6] = Displacement of fluorescent tracer Rap-Gly-BDP from nanoluciferse-tagged Plasmodium falciparum FKBP35 expressed in HEK293T cells incubated for 2 hrs by NanoBRET assay; assay type: cell-based; settings: HEK-293T
Method in brief: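 HEK293T cells stably expressing N-terminal NanoLuc-FKBP35 (lentiviral, puromycin-selected) plated at 0.2 x 10^6 cells/mL in Opti-MEM and incubated overnight at 37°C, 5% CO2. Rap-Gly-BDP tracer added to 1 µM for 10 min, then test compounds at varying concentrations for 2 h at 37°C. Nano-Glo substrate plus extracellular NanoLuc inhibitor added and read immediately. BRET ratio corrected against no-tracer control.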

| Activity [3] | Compound | Activity (Plasmodium falciparum [2]) | IC50 (Plasmodium falciparum [5]) | further results |
| --- | --- | --- | --- | --- |
| Not Active | C=CC(=O)NCc1ccccc1NC(=O)CSc1nc2cccnc2[nH]1 | inactive | – | Activity (Plasmodium falciparum [1]): Active |
| Not Active | CCC(=O)NCc1ccccc1NC(=O)CSc1nc2cccnc2[nH]1 | inactive | – | – |
| – | O=C(NNC(=O)C12CC3CC(CC(C3)C1)C2)c1ccncc1 | – | – | IC50 (Plasmodium falciparum [4]): 0.25 µM |
| – | CC[C@H]1CN(Cc2ccccn2)C(=O)C2CCCC1N2S(=O)(=O)c1cc(Cl)cc(Cl)c1 (some centres undefined) | – | 2.3 µM | – |
| – | CO[C@H]1C[C@@H]2CC[C@@H](C)[C@@](O)(O2)C(=O)C(=O)N2CCCC[C@H]2C(=O)O[C@H]([C@H](C)C[C@@H]2CC[C@@H](O)[C@H](OC)C2)CC(=O)[C@H](C)/C=C(\C)[C@@H](O)[C@@H](OC)C(=O)[C@H](C)C[C@H](C)/C=C/C=C/C=C/1C [SIROLIMUS] | – | 2.6 µM | IC50 [6]: 0.034 µM |
| – | C=CC[C@@H]1/C=C(\C)C[C@H](C)C[C@H](OC)[C@H]2O[C@@](O)(C(=O)C(=O)N3CCCC[C@H]3C(=O)O[C@H](/C(C)=C/[C@@H]3CC[C@@H](O)[C@H](OC)C3)[C@H](C)[C@@H](O)CC1=O)[C@H](C)C[C@@H]2OC [TACROLIMUS ANHYDROUS] | – | 1.9 µM | – |
| – | CCc1ccccc1NC(=O)CSc1nc2cccnc2[nH]1 | – | – | IC50 (Plasmodium falciparum [4]): 0.235 µM |
| Not Active | C=CC(=O)NCc1ccc(NC(=O)CSc2nc3cccnc3[nH]2)cc1 | inactive | – | Activity (Plasmodium falciparum [1]): Active |
